Activity calls are given as the source filed them. No cut-off for these calls is given here.
Columns and labels:
[1] = Drug metabolism in dog hepatocytes assessed as lactone hydrolysis at 1 uM measured at 120 mins; assay type: ADME, cell-based, Canis lupus familiaris, Hepatocyte; details: read-out: Drug metabolism
[2] = target: T1, Inward rectifier potassium channel 13 (Homo sapiens) (UniProt O60928); assay: Inhibition of Kir7.1 (unknown origin) upto 30 uM
T1 sequence (whole entry): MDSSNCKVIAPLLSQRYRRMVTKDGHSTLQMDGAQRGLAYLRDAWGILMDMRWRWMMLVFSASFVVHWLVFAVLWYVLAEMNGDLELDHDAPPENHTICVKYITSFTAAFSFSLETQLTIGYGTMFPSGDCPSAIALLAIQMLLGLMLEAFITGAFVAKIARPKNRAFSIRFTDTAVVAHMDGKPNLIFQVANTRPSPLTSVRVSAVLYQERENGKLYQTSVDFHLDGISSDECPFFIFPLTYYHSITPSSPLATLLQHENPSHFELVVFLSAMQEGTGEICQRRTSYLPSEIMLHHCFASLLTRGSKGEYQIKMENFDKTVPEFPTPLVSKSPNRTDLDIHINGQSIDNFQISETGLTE

[3] = Drug metabolism in monkey hepatocytes assessed as oxidation at 1 uM measured at 120 mins; assay type: ADME, cell-based, Macaca mulatta, Hepatocyte; details: rhesus monkey, 2 h
[4] = Cardiotoxicity in vagotomized cardiovascular dog model assessed as effect on heart rate at plasma concentration <= 11.6 uM at 1 to 7 mg/kg, iv administered during three sequential 30 min periods; assay type: toxicity, organism-based, Canis lupus familiaris; details: in vivo, 0.5 h
In short: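 Anesthetized, vagotomized dogs received IV infusions over sequential periods at 1, 2 and 7 mg/kg (10 mg/kg cumulative). Heart rate, mean arterial pressure and ECG intervals (PR, QRS, QT/QTc) were recorded predose and during each infusion period. Plasma concentrations were measured.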

[5] = system: Rattus norvegicus; assay: Antihypertensive activity in spontaneously hypertensive rat assessed as reduction in systolic blood pressure at 10 mg/kg via oral gavage qd administered for 4 days measured on day 4 by telemetry (reference value: 2.5 +/- 2.2 mmHg); assay type: functional
[6] = target: Cytochrome P450 3A4 (Homo sapiens, UniProt P08684); assay: Time dependent inhibition of human CYP3A4 at 10 to 50 uM; assay type: ADME
Sequence of Cytochrome P450 3A4 (P08684 whole entry): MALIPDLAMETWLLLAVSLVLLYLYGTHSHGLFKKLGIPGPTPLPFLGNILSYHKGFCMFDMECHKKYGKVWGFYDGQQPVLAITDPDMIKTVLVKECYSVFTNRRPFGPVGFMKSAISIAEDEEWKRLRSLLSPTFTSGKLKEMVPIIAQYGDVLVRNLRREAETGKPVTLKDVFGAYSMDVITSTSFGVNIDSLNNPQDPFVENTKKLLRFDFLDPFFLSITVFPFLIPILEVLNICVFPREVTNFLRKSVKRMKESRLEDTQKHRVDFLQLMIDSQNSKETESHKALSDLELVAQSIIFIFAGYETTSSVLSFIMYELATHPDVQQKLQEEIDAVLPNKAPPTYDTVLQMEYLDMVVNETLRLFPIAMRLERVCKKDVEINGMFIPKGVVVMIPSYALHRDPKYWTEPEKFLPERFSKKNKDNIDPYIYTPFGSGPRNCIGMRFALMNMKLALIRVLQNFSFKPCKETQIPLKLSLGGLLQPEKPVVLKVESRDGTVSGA

## Cc1c([C@@H](O)CN2CCN(C[C@H](O)c3ccc4c(c3C)COC4=O)CC2)ccc2c1COC2=O [MK-7145]
[1]
  metabolised at 2 h, 1 µM: < 1%
[2]
  inhibition: inactive
[3]
  Drug metabolism: 15 to 37%
[4]
  Activity: Non-Toxic
[5]
  Activity: 19.9 mmHg
[6]
  TDI: Not Active
